Laboratory results reported in ChEMBL document CHEMBL1126671 (J Med Chem, 1993).

Assays:
[1] = Inhibition of protein kinase A was evaluated as Inhibitory concentration
Outline: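 PKA from bovine heart; procedure as in earlier work; triplicate points per assay; IC50 is the mean of at least two independent assays.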

[2] = biological target: Protein kinase C, PKC; classical (Rattus norvegicus, UniProt P05696+P68403+P63319); assay: Inhibition of protein kinase C was evaluated as Inhibitory concentration; format: protein assay
Outline: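 Rat brain PKC; procedure as in earlier work; triplicate points per assay; IC50 is the mean of at least two independent assays.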

[3] = biological target: cAMP-dependent protein kinase (PKA) (Homo sapiens, UniProt P22694+P17612+P22612); assay: Inhibition of human neutrophil protein kinase A (PKA); format: protein assay
[4] = Antagonistic effect on allogenic mixed lymphocyte reaction; format: functional
Outline: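 Allogeneic mixed lymphocyte reaction run by a published method; triplicate points per assay; IC50 is the mean of at least three independent assays.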

[5] = (§1) Inhibition of rabbit muscle phosphorylase kinase (PhK); design: species or system Oryctolagus cuniculus
Outline: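 Rabbit muscle phosphorylase kinase; procedure as in earlier work; triplicate points per assay; IC50 is the mean of at least two independent assays.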

[6] = biological target: Protein kinase C (PKC); assay: Inhibition of protein kinase C (PKC) of rat brain
[7] = biological target: Protein kinase C, PKC; classical/novel; assay: Antagonistic effect on TPA-stimulated CD3 down-regulation in T-cells; format: functional
Outline: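 Procedure as in earlier work; TPA-stimulated CD3 down-regulation in T-cells; triplicate points per assay; IC50 is the mean of at least two independent assays.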

[8] = biological target: Proto-oncogene tyrosine-protein kinase Src (Homo sapiens, UniProt P12931); assay: Inhibition of human p60 c-src
Outline: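 Human p60c-src (20 units) with angiotensin II substrate (60 µg), 10 µM [γ-32P]ATP, 10 mM MgCl2, in 50 mM HEPES, 0.1 mM EDTA, 0.015% Brij 35, pH 7.5; final DMSO 10%. Incubated 60 min at 30 °C, stopped with 40 mM EDTA. Aliquots spotted on phosphocellulose paper, washed with orthophosphoric acid, counted by liquid scintillation.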

[9] = Inhibition of human neutrophil protein kinase C (PKC)
[10] = Inhibition of rat liver casein kinase II
[11] = biological target: Tyrosine-protein kinase Lck (Homo sapiens, UniProt P06239); assay: Inhibition of human p56 lck
[12] = species: Homo sapiens; assay: Inhibition of TPA-stimulated 47-kDa protein phosphorylation in platelets; format: functional
Outline: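 Procedure as in earlier work; TPA-stimulated 47-kDa protein phosphorylation in platelets; triplicate points per assay; IC50 is the mean of at least three independent assays.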

[13] = Inhibition of human platelet protein kinase C (PKC)
[14] = as §1; design: species or system Oryctolagus cuniculus; remark: listed apart in the source

Chain of Tyrosine-protein kinase Lck (P06239 whole entry): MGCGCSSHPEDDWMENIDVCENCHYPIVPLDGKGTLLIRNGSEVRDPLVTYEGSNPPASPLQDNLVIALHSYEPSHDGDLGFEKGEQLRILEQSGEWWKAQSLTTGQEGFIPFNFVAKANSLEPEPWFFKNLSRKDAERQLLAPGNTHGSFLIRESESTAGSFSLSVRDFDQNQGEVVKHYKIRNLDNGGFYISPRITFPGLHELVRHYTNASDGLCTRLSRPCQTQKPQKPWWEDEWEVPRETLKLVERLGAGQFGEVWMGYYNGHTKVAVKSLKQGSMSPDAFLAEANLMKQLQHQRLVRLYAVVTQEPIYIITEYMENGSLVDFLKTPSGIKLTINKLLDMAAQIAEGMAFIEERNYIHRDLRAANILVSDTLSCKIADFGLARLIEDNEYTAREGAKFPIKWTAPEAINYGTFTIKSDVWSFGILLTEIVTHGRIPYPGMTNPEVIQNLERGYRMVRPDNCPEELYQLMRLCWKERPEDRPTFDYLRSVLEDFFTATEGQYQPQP
Chain of Proto-oncogene tyrosine-protein kinase Src (P12931 2-536 limits assumed): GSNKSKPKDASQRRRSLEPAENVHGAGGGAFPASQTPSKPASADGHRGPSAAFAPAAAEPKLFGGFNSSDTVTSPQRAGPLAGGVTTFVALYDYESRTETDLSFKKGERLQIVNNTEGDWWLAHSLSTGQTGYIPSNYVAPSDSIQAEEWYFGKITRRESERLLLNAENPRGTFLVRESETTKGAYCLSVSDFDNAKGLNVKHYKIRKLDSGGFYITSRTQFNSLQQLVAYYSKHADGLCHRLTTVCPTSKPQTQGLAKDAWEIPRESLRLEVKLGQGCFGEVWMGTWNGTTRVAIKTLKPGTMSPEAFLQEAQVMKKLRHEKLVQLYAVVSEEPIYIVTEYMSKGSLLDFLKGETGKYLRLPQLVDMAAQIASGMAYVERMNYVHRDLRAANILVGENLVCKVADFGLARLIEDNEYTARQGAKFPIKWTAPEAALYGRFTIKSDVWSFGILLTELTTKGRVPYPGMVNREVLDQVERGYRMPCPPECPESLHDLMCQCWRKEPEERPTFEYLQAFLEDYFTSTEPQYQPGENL

SMILES | IC50 [1] | IC50 [2] | other results
Cn1cc(C2=C(c3c4n(c5ccccc35)CCCC(CN)C4)C(=O)NC2=O)c2ccccc21 (stereo not drawn) | 34000 nM | 272 nM | –
Cn1cc(C2=C(c3cn(CCCN)c4ccccc34)C(=O)NC2=O)c2ccccc21 | – | 75 nM | –
Cn1cc(C2=C(c3c4n(c5ccccc35)CC(N)CC4)C(=O)NC2=O)c2ccccc21 (stereo not drawn) | 4100 nM | 135 nM | –
Cl.Cn1cc(C2=C(c3c4n(c5ccccc35)CC(CCN)CC4)C(=O)NC2=O)c2ccccc21 (stereo not drawn) | 4500 nM | 23 nM | –
Cn1cc(C2=C(c3c4n(c5ccccc35)CCC(C[N+](C)(C)C)C4)C(=O)NC2=O)c2ccccc21 (stereo not drawn) | 92500 nM | 49 nM | –
Cn1cc(C2=C(c3c4n(c5ccccc35)CCC4)C(=O)NC2=O)c2ccccc21 | 68000 nM | 210 nM | –
Cn1cc(C2=C(c3c4n(c5ccccc35)CCC(CCN)C4)C(=O)NC2=O)c2ccccc21 (stereo not drawn) | 24000 nM | 47 nM | –
Cn1cc(C2=C(c3c4n(c5ccccc35)CCCC4)C(=O)NC2=O)c2ccccc21 | 23000 nM | 155 nM | –
Cn1cc(C2=C(c3c4n(c5ccccc35)CCCCC4)C(=O)NC2=O)c2ccccc21 | > 100000 nM | 450 nM | –
Cn1cc(C2=C(c3c4n(c5ccccc35)CC[C@H](CN)C4)C(=O)NC2=O)c2ccccc21 | 12100 nM | 4.1 nM | –
CN(C)CC1CCn2c(c(C3=C(c4cn(C)c5ccccc45)C(=O)NC3=O)c3ccccc32)C1.Cl (stereo not drawn) | 8600 nM | 42 nM | IC50 [3]: 5900 nM; IC50 [4]: 540 nM; IC50 [6]: 42 nM; IC50 [14]: 1100 nM; IC50 [8]: > 100000 nM; IC50 [9]: 32 nM; IC50 [10]: > 100000 nM; IC50 [11]: > 100000 nM; IC50 [12]: 950 nM; IC50 [13]: 45 nM
CNCC1CCn2c(c(C3=C(c4cn(C)c5ccccc45)C(=O)NC3=O)c3ccccc32)C1.Cl (stereo not drawn) | 4800 nM | 9.8 nM | –
CN[C@@H]1C[C@H]2O[C@@](C)([C@@H]1OC)n1c3ccccc3c3c4c(c5c6ccccc6n2c5c31)C(=O)NC4 [STAUROSPORINE] | – | – | IC50 [9]: 2.5 nM
Cn1cc(C2=C(c3c4n(c5ccccc35)CC(CN)CCC4)C(=O)NC2=O)c2ccccc21 (stereo not drawn) | 12800 nM | 400 nM | –

Second part, led by results:

IC50 [1] | IC50 [2] | SMILES | other results
3900 nM | 14 nM | Cn1cc(C2=C(c3c4n(c5ccccc35)CC(CN)C4)C(=O)NC2=O)c2ccccc21 (stereo not drawn) | –
2400 nM | 100 nM | Cn1cc(C2=C(c3c4n(c5ccccc35)CCC(N)CC4)C(=O)NC2=O)c2ccccc21 (stereo not drawn) | –
900 nM | 10 nM | Cn1cc(C2=C(c3c4n(c5ccccc35)CC[C@@H](CN)C4)C(=O)NC2=O)c2ccccc21 | –
2600 nM | 16.5 nM | Cn1cc(C2=C(c3c4n(c5ccccc35)CCC(CN)CC4)C(=O)NC2=O)c2ccccc21 (stereo not drawn) | –
2800 nM | 7.6 nM | Cn1cc(C2=C(c3c4n(c5ccccc35)CCC(CN)C4)C(=O)NC2=O)c2ccccc21 (stereo not drawn) | IC50 [3]: 1200 nM; IC50 [4]: 470 nM; IC50 [5]: 1300 nM; IC50 [6]: 7.6 nM; IC50 [7]: 600 nM; IC50 [8]: > 100000 nM; IC50 [9]: 4.8 nM; IC50 [10]: > 100000 nM; IC50 [11]: > 100000 nM; IC50 [12]: 460 nM; IC50 [13]: 12 nM
1100 nM | 15 nM | Cn1cc(C2=C(c3c4n(c5ccccc35)CC(CN)CC4)C(=O)NC2=O)c2ccccc21 (stereo not drawn) | –
3200 nM | 540 nM | Cn1cc(C2=C(c3c4n(c5ccccc35)CCNC4)C(=O)NC2=O)c2ccccc21 | –
3300 nM | 110 nM | Cn1cc(C2=C(c3c4n(c5ccccc35)CCC(N)C4)C(=O)NC2=O)c2ccccc21 (stereo not drawn) | –
